Experimental data from publication PMC10762718 (RSC Advances, 2024).

System: MDA-MB-231 (human breast cancer) cells
Assay: MTT cell viability assay, MDA-MB-231
Format: cell-based
Conditions: MDA-MB-231, 72 h, read-out: Cell viability (%) ±SD
How it was run: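 MDA-MB-231 cells were grown as a monolayer in DMEM with 10% heat-inactivated FBS and 1% penicillin-streptomycin at 37 °C in humidified CO2, subcultured every third day with trypsin-EDTA, and used before passage 8. Cells were exposed 72 h to 10, 25 and 50 μM. Medium was removed, MTT added for 3 h at 37 °C, formazan dissolved in DMSO and read at 595 nm. Viability is relative to untreated control, triplicates, ±SD. IC50 comes from the viability-versus-concentration plot.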

Row | Compound | viability at 10 µM [%] | viability at 25 µM [%] | viability at 50 µM [%]
1 | CC(=O)OC[C@H]1O[C@H](n2cc(Cn3ccc4nc(-c5ccc6ccccc6c5)cc(=O)n43)nn2)[C@@H](OC(C)=O)[C@@H](OC(C)=O)[C@@H]1OC(C)=O [Compound 47, (2R,3R,4S,5S,6S)-2-(Acetoxymethyl)-6-(4-((5-(naphthalen-2-yl)-7-oxopyrazolo[1,5-a]pyrimidin-1(7H)-yl)methyl)-1H-1,2,3-triazol-1-yl)tetrahydro-2H-pyran-3,4,5-triyl triacetate] | 102 ± 9.28 | 89.8 ± 2.22 | 81.5 ± 5.45
2 | CC(=O)OC[C@@H]1O[C@H](n2cc(Cn3ccc4nc(-c5ccc6ccccc6c5)cc(=O)n43)nn2)[C@@H](OC(C)=O)[C@H](OC(C)=O)[C@@H]1OC(C)=O (stereo in doubt) [Compound 38, (2S,3R,4R,5S,6S)-2-(Acetoxymethyl)-6-(4-((5-(naphthalen-2-yl)-7-oxopyrazolo[1,5-a]pyrimidin-1(7H)-yl)methyl)-1H-1,2,3-triazol-1-yl)tetrahydro-2H-pyran-3,4,5-triyl triacetate] | 92 ± 8.31 | 89.6 ± 9.91 | 67.7 ± 10.8
3 | CC(=O)OC[C@@H]1O[C@H](n2cc(Cn3ccc4nc(-c5ccc(C(C)C)cc5)cc(=O)n43)nn2)[C@@H](OC(C)=O)[C@H](OC(C)=O)[C@@H]1OC(C)=O (stereo in doubt) [Compound 37, (2S,3R,4R,5S,6S)-2-(Acetoxymethyl)-6-(4-((5-(4-isopropylphenyl)-7-oxopyrazolo[1,5-a]pyrimidin-1(7H)-yl)methyl)-1H-1,2,3-triazol-1-yl)tetrahydro-2H-pyran-3,4,5-triyl triacetate] | 85.2 ± 3.5 | 80.5 ± 8.96 | 78.7 ± 2.56
4 | CC(=O)OC[C@@H]1O[C@H](n2cc(Cn3ccc4nc(-c5ccc(C(F)(F)F)cc5)cc(=O)n43)nn2)[C@@H](OC(C)=O)[C@H](OC(C)=O)[C@H]1OC(C)=O (stereo in doubt) [Compound 27, (2S,3S,4R,5S,6S)-2-(Acetoxymethyl)-6-(4-((7-oxo-5-(4-(trifluoromethyl)phenyl)pyrazolo[1,5-a]pyrimidin-1(7H)-yl)methyl)-1H-1,2,3-triazol-1-yl)tetrahydro-2H-pyran-3,4,5-triyl triacetate] | 93.2 ± 8.51 | 89.8 ± 8.75 | 74.8 ± 7.02
5 | CC(=O)OC[C@@H]1O[C@H](n2cc(Cn3ccc4nc(-c5ccc6c(c5)OCO6)cc(=O)n43)nn2)[C@@H](OC(C)=O)[C@H](OC(C)=O)[C@@H]1OC(C)=O (stereo in doubt) [Compound 39, (2S,3R,4R,5S,6S)-2-(Acetoxymethyl)-6-(4-((5-(benzo[d][1,3]dioxol-5-yl)-7-oxopyrazolo[1,5-a]pyrimidin-1(7H)-yl)methyl)-1H-1,2,3-triazol-1-yl)tetrahydro-2H-pyran-3,4,5-triyl triacetate] | 101 ± 9.67 | 98.25 ± 0.34 | 97.5 ± 1.88
6 | CC(=O)OC[C@@H]1O[C@H](n2cc(Cn3ccc4nc(-c5ccc(Cl)cc5)cc(=O)n43)nn2)[C@@H](OC(C)=O)[C@H](OC(C)=O)[C@H]1OC(C)=O (stereo in doubt) [Compound 25, (2S,3S,4R,5S,6S)-2-(Acetoxymethyl)-6-(4-((5-(4-chlorophenyl)-7-oxopyrazolo[1,5-a]pyrimidin-1(7H)-yl)methyl)-1H-1,2,3-triazol-1-yl)tetrahydro-2H-pyran-3,4,5-triyl triacetate] | 98.6 ± 2.25 | 93.2 ± 1.96 | 86.2 ± 9.22
7 | CC(=O)OC[C@H]1O[C@H](n2cc(Cn3ccc4nc(-c5ccc6c(c5)OCO6)cc(=O)n43)nn2)[C@@H](OC(C)=O)[C@@H](OC(C)=O)[C@@H]1OC(C)=O [Compound 48, (2R,3R,4S,5S,6S)-2-(Acetoxymethyl)-6-(4-((5-(benzo[d][1,3]dioxol-5-yl)-7-oxopyrazolo[1,5-a]pyrimidin-1(7H)-yl)methyl)-1H-1,2,3-triazol-1-yl)tetrahydro-2H-pyran-3,4,5-triyl triacetate] | 96.5 ± 4.91 | 93.3 ± 3.6 | 92.9 ± 9.08
8 | CC(=O)OC[C@H]1O[C@H](n2cc(Cn3ccc4nc(-c5ccc(Br)cc5)cc(=O)n43)nn2)[C@@H](OC(C)=O)[C@@H](OC(C)=O)[C@@H]1OC(C)=O [Compound 42, (2R,3R,4S,5S,6S)-2-(Acetoxymethyl)-6-(4-((5-(4-bromophenyl)-7-oxopyrazolo[1,5-a]pyrimidin-1(7H)-yl)methyl)-1H-1,2,3-triazol-1-yl)tetrahydro-2H-pyran-3,4,5-triyl triacetate] | 81.3 ± 7.65 | 78.5 ± 6.58 | 75.5 ± 8.45
9 | CC(=O)OC[C@@H]1O[C@H](n2cc(Cn3ccc4nc(-c5ccc(C(C)C)cc5)cc(=O)n43)nn2)[C@@H](OC(C)=O)[C@H](OC(C)=O)[C@H]1OC(C)=O (stereo in doubt) [Compound 28, (2S,3S,4R,5S,6S)-2-(Acetoxymethyl)-6-(4-((5-(4-isopropylphenyl)-7-oxopyrazolo[1,5-a]pyrimidin-1(7H)-yl)methyl)-1H-1,2,3-triazol-1-yl)tetrahydro-2H-pyran-3,4,5-triyl triacetate] | 102 ± 8.51 | 99.1 ± 3.51 | 69.5 ± 17.7
